# Wee1 stabilizer: Wee1 degradation inhibitors, primary screen, cell-based, HeLa, Wee1K328M-luciferase, luminescence; HeLa Luc-Wee1K328M stability; 100% = proteasome inhibitor MG132 effect; reporter increase, % at 5 µM; actives 1.2% (n = 220,000); Wee1-like protein kinase (Homo sapiens), P30291;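 active = activation above the mean of all tested compounds plus 3 SD, set per screening run, cut at about 8.8% in these data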;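 also: cells exposed to compound for 20 h before luminescence read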
# DNA FID counter: compounds displacing fluorescent DNA intercalator, primary screen, artefact control for HCV NS3 helicase inhibitor project, biochemical, FID fluorescence; DNA fluorescent intercalator displacement; inhibition, % at 7.9 µM; actives 0.17% (n = 290,000); AID 1845, 2009; in the data active = inhibition above about 37%;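 also: higher means more ethidium bromide displaced from hairpin DNA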
# Rad51 HR inh: human RAD51 strand exchange inhibitors, primary screen, biochemical, fluorescence | inhibition, % at 10 µM | AID 1385, 2008 | DNA repair protein RAD51 homolog 1 (Homo sapiens), Q06609 | hRad51 DNA strand exchange, fluorescence dequenching | actives 0.085% (n = 200,000);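 active = inhibition above 40% at the single screening dose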
# Target sequence (Q06609 whole entry, looked up): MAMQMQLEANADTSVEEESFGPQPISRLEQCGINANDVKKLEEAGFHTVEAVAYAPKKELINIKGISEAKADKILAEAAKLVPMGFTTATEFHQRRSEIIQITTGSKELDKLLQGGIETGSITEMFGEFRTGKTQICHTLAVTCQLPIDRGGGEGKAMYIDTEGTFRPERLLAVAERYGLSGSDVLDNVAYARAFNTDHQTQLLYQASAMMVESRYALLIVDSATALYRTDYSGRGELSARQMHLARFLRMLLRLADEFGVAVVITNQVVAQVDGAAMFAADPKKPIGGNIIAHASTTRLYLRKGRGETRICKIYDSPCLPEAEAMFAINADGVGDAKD
#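 System: human Rad51 nucleoprotein filaments preassembled on unlabelled ssDNA. Reagent: labelled 47-mer dsDNA for strand exchange. Schedule: 30-min compound preincubation and 15-min exchange, both room temperature. Measured by: FRET fluorescence dequenching, excitation 485 nm, emission 520 nm. Read-out: Fluorescence-based percent inhibition, control- and blank-normalised. Benchmarks: plate controls and plate blanks.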
# RBBP9 inh: human RBBP9 inhibitors, primary screen, biochemical, fluorescence polarization, FP-Rh probe, HTS | Serine hydrolase RBBP9 (Homo sapiens), O75884 | recombinant RBBP9 | inhibition, % at 7.94 µM | actives 0.2% (n = 220,000) | AID 1515, 2009;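 active = inhibition above the campaign mean of all tested compounds plus 3 SD, cut at about 14% in these data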
# Target sequence (O75884 whole entry, looked up): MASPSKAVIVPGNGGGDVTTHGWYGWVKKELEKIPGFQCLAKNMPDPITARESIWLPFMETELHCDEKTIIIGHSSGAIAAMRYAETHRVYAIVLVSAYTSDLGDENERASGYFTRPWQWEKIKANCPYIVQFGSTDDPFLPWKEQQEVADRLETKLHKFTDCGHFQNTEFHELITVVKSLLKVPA
#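 Test system: recombinant human RBBP9; Timing: 30 min then 45 min, 25 °C; Detection: fluorescence polarization; Control set: RBBP9 with DMSO as uninhibited control, no-protein wells as full inhibition; Compound dosing: one concentration, 7.94 µM nominal, 0.794% DMSO; Probe or stimulus: FP-Rh activity-based probe, 375 nM before mixing.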
# Numbers stand for hits; – = inactive; · = not tested or not shown. This is a sample that favours compounds with a hit; in the whole collection about 1.2% have one here.
SMILES,Wee1 stabilizer,DNA FID counter,Rad51 HR inh,RBBP9 inh
O=[N+]([O-])c1cccc(-c2noc(-c3ccco3)n2)c1,8.9,–,–,–
C=CCn1nnnc1-c1cc(Cl)cc(Cl)c1,–,–,–,–
CCOc1cc(/C=N/NC(N)=O)cc(Br)c1OCC(=O)Nc1cccc2ccccc12,–,–,122,–
CC(=O)OC[C@H]1O[C@H](CCO/N=C(\C)CCN2CCCc3nc(C)c(C)cc32)C=C[C@@H]1OC(C)=O,9.6,–,–,–
O=C(NNC(=O)c1ccc(Cl)cc1Cl)Nc1ccccc1,–,–,–,–
Cc1ccc(S(=O)(=O)N2CCCOC2CNC(=O)C(=O)NCCc2c[nH]c3ccccc23)cc1 (configuration not stated),–,–,–,–
CC(=O)N(c1cccc(C(F)(F)F)c1)c1nc(/C=C/C(=O)O)cs1,–,–,40,–
CC(=O)Nc1nc(COc2ccccc2)cs1,–,–,–,–
Cc1ccc(C)c(NC(=O)CN(C)C(=O)c2cccc(S(=O)(=O)N(C)C)c2)c1,10,–,–,–
Cc1ccc(N2CCN(C(=O)c3cc(C(=O)c4ccccc4C)c[nH]3)CC2)c(C)c1,–,–,43,–
CCN(CC)CCCN(C(=O)c1ccc(OC)cc1)c1nc(-c2ccc(OC)cc2)cs1,·,44,·,·
O=C1NCCN1C(=O)c1cccc(Cl)c1,12,–,·,–
COc1cccc(CNC(=O)CNS(=O)(=O)c2ccc(Br)s2)c1,·,–,·,·
COC(=O)c1ccc(NC(=O)CCNS(=O)(=O)c2cccc3nonc23)cc1,9.1,–,–,–
O=C1NCCN1C(=O)C12CC3CC(CC(C3)C1)C2,9.1,–,–,–
O=C1CC(c2ccccc2)=NN1c1nc(-c2ccccc2)cs1,11,–,–,–
O=C(O)c1ccc(COc2ccccc2Cl)cc1,9.1,–,–,–
COC(=O)c1cc2ccsc2n1CC(=O)N1CCCc2ccccc21,20,–,–,–
Cc1cccc(Oc2nc3ccccn3c(=O)c2/C=C(\C#N)C(=O)NC2CCS(=O)(=O)C2)c1 (configuration not stated),10,–,·,–
COC(=O)c1ccc(NC(=O)C2CCN(S(C)(=O)=O)CC2)cc1,11,–,–,–
COc1ccc(/C=C/C(=O)NC(=S)NNC(=O)c2cnccn2)cc1,–,–,–,–
COc1cccc(C2=NOC(C(=O)Nc3c(C)n(C)n(-c4ccccc4)c3=O)C2)c1 (configuration not stated),–,–,·,–
O=C(Nc1ccc2c(c1)CCC2)c1ccc(Cl)nc1,–,–,–,–
CCOC(=O)c1c(NC(=O)CSc2nnc(C)s2)sc2c1CCC(CC)C2 (configuration not stated),–,–,–,–
O=C(N/N=C/C=C/c1ccccc1)c1n[nH]c2c1CCC2,9.1,–,·,–
SMILES,Wee1 stabilizer,DNA FID counter,Rad51 HR inh,RBBP9 inh
O=C1c2ccccc2C(=O)N1c1ccc(S(=O)(=O)N2CCN(c3ccccc3)CC2)cc1,9.4,–,–,–
CCN1CCCc2cc(CN(CCN3CCOCC3)C(=S)Nc3ccc(OC)c(Cl)c3)ccc21,10,–,–,–
CCN(CCNC(=O)C1CCN(Cc2nc(-c3ccc(Cl)cc3)oc2C)CC1)c1ccccc1,–,44,–,–
COc1ccc(S(=O)(=O)N2CCCC(C(=O)NCCN3CCOCC3)C2)cc1C (configuration not stated),·,–,·,·
COc1ccc(/C=C/C(=O)Nc2c(C)nn(C)c2C)cc1COc1ccc(Cl)cc1Br,–,–,–,–
O=C(N/N=C/c1ccccc1OC(F)F)c1cc(-c2ccncc2)nc2ccccc12,11,–,–,–
CC(=O)Nc1ccc(NC(=O)c2ccc(Cl)nc2)cc1,–,–,42,–
O=C(Oc1oc(-c2ccco2)nc1C=Nc1ccccc1)c1ccco1,–,–,·,–
COC(=O)c1ccc(NC(=O)C2CCCN(S(C)(=O)=O)C2)cc1 (configuration not stated),–,–,–,–
CC(=O)c1ccc(Nc2cc(C)nc3c(C)cc(C)cc23)cc1,11,–,–,–
COc1ccc(CNC(=O)[C@@H](C)NC(=O)C2CCN(C(=O)[C@@H](N)CCSC)CC2)cc1,·,–,·,·
N/C(=N\OC(=O)c1ccco1)c1ccccc1,–,–,–,–
CC1CCC2C(=O)N(c3ccccc3OC(=O)c3ccccc3F)C(=O)C2C1 (configuration not stated),9.5,–,–,–
O=C(N/N=C/C=C/c1ccccc1)c1ccccn1,8.9,–,–,–
CCCCNCCCOc1ccc(C)cc1Br,–,–,–,–
COc1ccc(-c2nc(CCl)cs2)cc1OC,–,–,–,–
COc1cccc(C2c3[nH]c4ccccc4c3C[C@H]3C(=O)N(c4ccccc4C(=O)NCCCN4CCOCC4)C(=O)N23)c1 (some centres not stated),·,45,·,·
Cn1cc(NC(=O)c2cc(NC(=O)c3cc(NC=O)cn3C)cn2C)cc1C(=O)NCCC(=N)N,·,·,48,·
CCOC(=O)c1cnc2ccc(OCC)cc2c1NCc1ccccc1OC,–,–,–,–
Cc1ccccc1-c1nc(CS(=O)CC(=O)NC(C)CCc2ccccc2)c(C)o1 (configuration not stated),·,–,·,·
CC1(C)CC(=O)C=C(NNC(=O)c2ccccc2O)C1,–,–,96,–
COc1ccc(/C=C2\C(=O)c3ccccc3OC2c2ccccc2)cc1 (configuration not stated),10,–,–,–
CC(=O)c1ccc(OCc2ccc(Oc3c(Cl)cccc3[N+](=O)[O-])cc2)cc1,–,–,·,–
Cc1ccc(S(=O)(=O)CCC(=O)OCC(=O)Nc2cc(C)on2)cc1,–,–,–,–
C=CCSc1nc2sc3c(c2c(=O)[nH]1)CC(C)(CC)OC3 (configuration not stated),·,–,·,·
SMILES,Wee1 stabilizer,DNA FID counter,Rad51 HR inh,RBBP9 inh
COc1ccc(OC)c(NS(=O)(=O)c2ccc(Br)s2)c1,9.0,–,–,–
COc1ccc(N(CC(=O)N/N=C(\C)c2cccs2)S(=O)(=O)c2ccccc2)cc1Cl,–,–,–,–
COc1ccc(OC)c(S(=O)(=O)n2ccnc2C)c1,–,–,–,–
Cc1ccc(C)c(NC(=O)CN(C)C(=O)c2cccc(S(=O)(=O)N3CCN(Cc4ccccc4)CC3)c2)c1,·,–,·,·
Cc1ccc2nc(SCC(=O)Nc3cccc(S(=O)(=O)N(C)C)c3)[nH]c2c1,–,–,–,–
CCc1ccc(NC(=O)c2ccc3nc(N)sc3c2)cc1,–,–,·,–

# Source: PubChem BioAssay (several laboratories)
